Data reported in ChEMBL document CHEMBL3526095, “Characterization of the in vitro and in vivo metabolism and disposition and cytochrome P450 inhibition/induction profile of saxagliptin in human” (Drug Metab Dispos, 2012).

What was measured:
[1] = biological target: T1, Cytochrome P450 2E1 (Homo sapiens, UniProt P05181); assay: Inhibition of CYP2E1 in human liver microsomes assessed as chlorzoxazone 6-hydroxylation preincubated for 15 mins by LC-MS/MS analysis in presence of NADPH; assay type: ADME
T1 sequence (P05181 whole entry): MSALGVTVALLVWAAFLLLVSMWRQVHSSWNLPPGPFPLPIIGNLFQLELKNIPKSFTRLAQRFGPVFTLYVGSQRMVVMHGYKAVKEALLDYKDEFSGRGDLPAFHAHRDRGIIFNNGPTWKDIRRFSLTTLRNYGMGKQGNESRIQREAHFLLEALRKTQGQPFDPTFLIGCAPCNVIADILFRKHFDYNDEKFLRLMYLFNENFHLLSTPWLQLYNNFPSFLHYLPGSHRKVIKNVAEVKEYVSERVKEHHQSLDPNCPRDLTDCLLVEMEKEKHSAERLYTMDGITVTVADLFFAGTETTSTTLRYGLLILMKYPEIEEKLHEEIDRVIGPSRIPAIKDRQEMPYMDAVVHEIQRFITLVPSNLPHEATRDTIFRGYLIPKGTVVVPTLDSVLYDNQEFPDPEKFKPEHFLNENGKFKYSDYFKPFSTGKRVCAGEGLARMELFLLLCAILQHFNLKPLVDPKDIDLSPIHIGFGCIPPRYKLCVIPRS
Outline: (§1)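 Time-dependent format. Pooled human liver microsomes (15 donors) were preincubated 15 min at 37°C with test compound, with and without 1 mM NADPH. The probe substrate was then added at the same concentration as in the direct assay.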

[2] = biological target: T2, Cytochrome P450 2C8 (Homo sapiens, UniProt P10632); assay: Inhibition of CYP2C8 in human liver microsomes assessed as paclitaxel 6alpha-hydroxylation after 3 mins by LC-MS/MS analysis in presence of NADPH; assay type: ADME
T2 sequence (P10632 whole entry): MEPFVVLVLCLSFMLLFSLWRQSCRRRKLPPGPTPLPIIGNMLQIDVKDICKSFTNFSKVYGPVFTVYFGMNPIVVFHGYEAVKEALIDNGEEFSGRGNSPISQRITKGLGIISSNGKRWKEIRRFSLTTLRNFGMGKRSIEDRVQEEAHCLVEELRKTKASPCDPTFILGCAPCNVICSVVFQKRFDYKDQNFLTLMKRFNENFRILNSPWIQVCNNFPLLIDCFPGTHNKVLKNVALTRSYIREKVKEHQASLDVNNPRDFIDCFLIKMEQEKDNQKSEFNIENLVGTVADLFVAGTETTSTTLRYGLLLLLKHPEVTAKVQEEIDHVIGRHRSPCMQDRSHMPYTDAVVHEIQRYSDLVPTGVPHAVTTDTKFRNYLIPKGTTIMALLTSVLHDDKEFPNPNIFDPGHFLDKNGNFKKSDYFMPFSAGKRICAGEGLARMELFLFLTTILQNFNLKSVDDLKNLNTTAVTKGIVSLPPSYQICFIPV
Outline: (§2)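 Pooled HLM from 15 donors, probe substrate near its experimentally determined level, in 100 mM phosphate buffer pH 7.4 at 37°C. Saxagliptin tested at 0.1–50 µM, M2 at 0.1–200 µM. Direct inhibition: 3-min equilibration, then reaction started with 1 mM NADPH. Time-dependent inhibition: 15-min preincubation with or without NADPH, then substrate added.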

[3] = biological target: T3, Cytochrome P450 2D6 (Homo sapiens, UniProt P10635); assay: Inhibition of CYP2D6 in human liver microsomes assessed as bufuralol 1'-hydroxylation after 3 mins by LC-MS/MS analysis; assay type: ADME
T3 sequence (P10635 whole entry): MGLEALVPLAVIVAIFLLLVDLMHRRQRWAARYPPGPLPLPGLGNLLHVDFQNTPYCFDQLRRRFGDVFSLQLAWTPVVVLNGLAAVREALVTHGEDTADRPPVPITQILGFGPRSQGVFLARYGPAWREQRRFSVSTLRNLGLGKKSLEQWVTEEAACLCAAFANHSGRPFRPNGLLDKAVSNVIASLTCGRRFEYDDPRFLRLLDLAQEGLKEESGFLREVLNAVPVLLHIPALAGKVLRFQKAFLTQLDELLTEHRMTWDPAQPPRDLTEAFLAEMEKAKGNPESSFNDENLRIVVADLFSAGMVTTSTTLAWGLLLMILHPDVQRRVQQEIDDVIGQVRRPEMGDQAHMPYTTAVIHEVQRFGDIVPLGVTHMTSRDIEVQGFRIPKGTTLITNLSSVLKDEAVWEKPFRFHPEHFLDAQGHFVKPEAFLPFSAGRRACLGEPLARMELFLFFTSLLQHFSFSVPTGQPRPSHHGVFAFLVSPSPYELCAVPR

[4] = biological target: T1, Cytochrome P450 2E1; assay: Inhibition of CYP2E1 in human liver microsomes assessed as chlorzoxazone 6-hydroxylation after 3 mins by LC-MS/MS analysis in presence of NADPH; assay type: ADME
[5] = biological target: T4, Cytochrome P450 2B6 (Homo sapiens, UniProt P20813); assay: Inhibition of CYP2B6 in human liver microsomes assessed as bupropion hydroxylation preincubated for 15 mins by LC-MS/MS analysis in presence of NADPH; assay type: ADME; outline: as §2
T4 sequence (P20813 whole entry): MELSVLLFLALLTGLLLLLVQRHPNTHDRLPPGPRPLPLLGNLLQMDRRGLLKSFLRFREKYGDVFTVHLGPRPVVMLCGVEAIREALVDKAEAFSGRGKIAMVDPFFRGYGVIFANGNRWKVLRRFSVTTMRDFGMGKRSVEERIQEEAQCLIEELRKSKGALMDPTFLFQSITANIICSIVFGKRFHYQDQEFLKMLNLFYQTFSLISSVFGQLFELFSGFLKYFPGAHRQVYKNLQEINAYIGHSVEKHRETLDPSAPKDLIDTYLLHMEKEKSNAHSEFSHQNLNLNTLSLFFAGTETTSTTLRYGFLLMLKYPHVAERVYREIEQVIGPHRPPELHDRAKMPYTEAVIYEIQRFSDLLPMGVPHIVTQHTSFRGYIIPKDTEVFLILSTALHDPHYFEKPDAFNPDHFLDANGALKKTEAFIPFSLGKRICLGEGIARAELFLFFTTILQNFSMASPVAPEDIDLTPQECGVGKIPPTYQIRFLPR

[6] = biological target: T3, Cytochrome P450 2D6; assay: Inhibition of CYP2D6 in human liver microsomes assessed as bufuralol 1'-hydroxylation preincubated for 15 mins by LC-MS/MS analysis; assay type: ADME; outline: as §1
[7] = biological target: T5, Cytochrome P450 2C19 (Homo sapiens, UniProt P33261); assay: Inhibition of CYP2C19 in human liver microsomes assessed as (S)-mephenytoin 4'-hydroxylation preincubated for 15 mins by LC-MS/MS analysis; assay type: ADME; outline: as §2
T5 sequence (P33261 whole entry): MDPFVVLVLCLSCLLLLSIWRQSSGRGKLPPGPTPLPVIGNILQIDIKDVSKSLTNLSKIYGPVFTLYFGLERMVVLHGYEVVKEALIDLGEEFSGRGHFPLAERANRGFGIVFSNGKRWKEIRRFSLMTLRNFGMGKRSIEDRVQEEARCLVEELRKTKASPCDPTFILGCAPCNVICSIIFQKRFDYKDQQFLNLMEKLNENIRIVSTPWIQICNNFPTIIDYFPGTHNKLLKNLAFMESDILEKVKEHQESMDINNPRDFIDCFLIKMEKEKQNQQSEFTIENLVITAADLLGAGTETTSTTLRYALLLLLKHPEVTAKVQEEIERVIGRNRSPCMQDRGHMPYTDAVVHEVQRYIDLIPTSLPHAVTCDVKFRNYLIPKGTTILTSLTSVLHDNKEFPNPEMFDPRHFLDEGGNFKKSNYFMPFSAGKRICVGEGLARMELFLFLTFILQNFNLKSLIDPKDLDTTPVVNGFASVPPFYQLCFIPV

[8] = test system: Hepatocyte; assay: Cytotoxicity against human hepatocytes assessed as change in morphological integrity up to 25 uM; assay type: cell-based
[9] = Oral bioavailability in monkey; assay type: ADME, organism-based, Macaca mulatta; conditions: rhesus monkey, in vivo
[10] = biological target: T6, Cytochrome P450 2C9 (Homo sapiens, UniProt P11712); assay: Inhibition of CYP2C9 in human liver microsomes assessed as paclitaxel 6alpha-hydroxylation after 3 mins by LC-MS/MS analysis in presence of NADPH; assay type: ADME; conditions: in the assay text read “tolbutamide hydroxylation” for “paclitaxel 6alpha-hydroxylation”; outline: as §2
T6 sequence (P11712 whole entry): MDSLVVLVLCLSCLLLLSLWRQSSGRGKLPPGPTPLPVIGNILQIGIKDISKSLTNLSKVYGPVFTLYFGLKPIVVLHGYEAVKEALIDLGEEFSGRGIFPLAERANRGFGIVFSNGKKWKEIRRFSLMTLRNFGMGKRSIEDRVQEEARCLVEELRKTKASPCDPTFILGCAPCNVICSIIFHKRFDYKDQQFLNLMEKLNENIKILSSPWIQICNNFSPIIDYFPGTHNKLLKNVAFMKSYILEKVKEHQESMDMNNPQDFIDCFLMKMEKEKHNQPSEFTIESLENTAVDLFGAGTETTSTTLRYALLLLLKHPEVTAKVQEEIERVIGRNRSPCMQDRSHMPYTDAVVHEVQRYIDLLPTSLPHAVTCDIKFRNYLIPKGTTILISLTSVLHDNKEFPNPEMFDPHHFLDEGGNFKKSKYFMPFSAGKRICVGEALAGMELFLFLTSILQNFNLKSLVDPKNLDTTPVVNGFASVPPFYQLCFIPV

[11] = biological target: T4, Cytochrome P450 2B6; assay: Inhibition of CYP2B6 in human liver microsomes assessed as bupropion hydroxylation after 3 mins by LC-MS/MS analysis in presence of NADPH; assay type: ADME; outline: as §2
[12] = biological target: T2, Cytochrome P450 2C8; assay: Inhibition of CYP2C8 in human liver microsomes assessed as paclitaxel 6alpha-hydroxylation preincubated for 15 mins by LC-MS/MS analysis in presence of NADPH; assay type: ADME; outline: as §2
[13] = biological target: T6, Cytochrome P450 2C9; assay: Inhibition of CYP2C9 in human liver microsomes assessed as paclitaxel 6alpha-hydroxylation preincubated for 15 mins by LC-MS/MS analysis in presence of NADPH; assay type: ADME; conditions: in the assay text read “tolbutamide hydroxylation” for “paclitaxel 6alpha-hydroxylation”; outline: as §2
[14] = biological target: T5, Cytochrome P450 2C19; assay: Inhibition of CYP2C19 in human liver microsomes assessed as (S)-mephenytoin 4'-hydroxylation after 3 mins by LC-MS/MS analysis; assay type: ADME; outline: as §2
[15] = test system: Hepatocyte; assay: Cytotoxicity against human hepatocytes up to 100 uM by lactate dehydrogenase assay; assay type: cell-based
[16] = biological target: T7, Cytochrome P450 1A2 (Homo sapiens, UniProt P05177); assay: Inhibition of CYP1A2 in human liver microsomes assessed as phenacetin O-deethylation after 3 mins by LC-MS/MS analysis in presence of NADPH; assay type: ADME
T7 sequence (P05177 whole entry): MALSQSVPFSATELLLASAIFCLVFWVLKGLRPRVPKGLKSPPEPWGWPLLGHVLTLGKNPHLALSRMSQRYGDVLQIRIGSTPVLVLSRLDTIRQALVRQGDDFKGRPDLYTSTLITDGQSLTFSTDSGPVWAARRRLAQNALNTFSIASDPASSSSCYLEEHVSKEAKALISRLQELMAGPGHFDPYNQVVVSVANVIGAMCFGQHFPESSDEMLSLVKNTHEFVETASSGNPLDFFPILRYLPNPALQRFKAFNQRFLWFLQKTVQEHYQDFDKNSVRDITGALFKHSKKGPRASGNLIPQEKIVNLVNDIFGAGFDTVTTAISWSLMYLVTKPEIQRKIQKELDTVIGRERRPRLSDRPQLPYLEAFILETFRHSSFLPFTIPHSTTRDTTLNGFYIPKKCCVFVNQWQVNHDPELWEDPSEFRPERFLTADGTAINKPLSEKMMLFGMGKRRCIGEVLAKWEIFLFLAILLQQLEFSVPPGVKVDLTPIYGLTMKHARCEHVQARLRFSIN

IC50 [1]	IC50 [2]	IC50 [3]	IC50 [4]	IC50 [5]	IC50 [6]	IC50 [7]	bioavailability [9]	IC50 [10]	IC50 [11]	IC50 [12]	IC50 [13]	IC50 [14]	IC50 [16]	SMILES	Activity [8]	Activity [15]
> 50 µM	> 50 µM	> 50 µM	> 50 µM	> 50 µM	> 50 µM	> 50 µM	51%	> 50 µM	> 50 µM	> 50 µM	> 50 µM	> 50 µM		N#C[C@@H]1C[C@@H]2C[C@@H]2N1C(=O)[C@@H](N)C12CC3CC(CC(O)(C3)C1)C2 [SAXAGLIPTIN ANHYDROUS]	Non-toxic	
> 200 µM	> 200 µM	> 200 µM	> 200 µM	> 200 µM	> 200 µM	> 200 µM		> 200 µM	> 200 µM	> 200 µM	> 200 µM	> 200 µM	> 200 µM	N#C[C@@H]1C[C@@H]2C[C@@H]2N1C(=O)[C@@H](N)C12CC3CC(O)(CC(O)(C3)C1)C2		Non-toxic
